From ChEMBL document CHEMBL1129752, “Novel 3-Pyridyl ethers with subnanomolar affinity for central neuronal nicotinic acetylcholine receptors” (J Med Chem, 1996)

Columns and labels:
[1] = target: Neuronal acetylcholine receptor; test: Binding affinity against Nicotinic Acetylcholine Receptor was determined by measuring the displacement of [3H]cytisine from a preparation of whole rat brain.
Method in brief: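 Displacement of the radioligand [3H]-(-)-cytisine from a whole rat brain preparation, which mainly labels the α4β2 receptor subtype. The procedure follows a previously published method.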

[2] = test system: IMR-32; test: Maximum efficacy relative to 100(uM) (S)-nicotine for cell preparations containing alpha3-betaX IMR32 cells; format: functional, Homo sapiens
[3] = test system: IMR-32; test: Ability to stimulate Rb+ efflux from human IMR-32 cell preparations containing human alpha3-betaX receptors; format: functional, cell-based
[4] = test system: K177 cell line; test: Maximum efficacy relative to 100(uM) (S)-nicotine for cell preparations containing alpha4-beta2 K177 cells; format: functional, Homo sapiens
[5] = test system: K177 cell line; test: Ability to stimulate Rb+ efflux from human K177 cell preparations containing human alpha4-beta2 receptors; format: functional, cell-based
[6] = test system: IMR-32 (Homo sapiens); test: Ability to stimulate Rb+ efflux from human IMR-32 cell preparations containing human alpha3-betaX receptors

Row | SMILES | Ki [1] [nM] | Max [2] [%] | EC50 [3] [µM] | Max [4] [%] | EC50 ([5]; Homo sapiens, K177) [nM] | IC50 [3] [µM] | IC50 [5] [µM] | Max [6] [%] | EC50 ([5]; k177) [nM]
1 | c1cncc(OC[C@H]2CCCN2)c1 | 0.14 | 100 | 5.8 | 120 | 4300 |  |  |  | 
2 | CN1CC[C@@H]1COc1cccnc1 | 3.5 | 39 | 38 | 103 | 35000 |  |  |  | 
3 | c1cncc(OC[C@H]2CCN2)c1 |  | 116 | 1.1 | 159 | 400 |  |  |  | 
4 | CN1CCC[C@@H]1COc1cccnc1 | 19.7 | <20 |  | <10 |  | 54 | 110 |  | 
5 | c1cncc(OC[C@@H]2CCN2)c1 |  | 113 | 0.7 | 163 | 680 |  |  |  | 
6 | CN1CC[C@H]1COc1cccnc1 | 0.45 | 74 | 30 | 116 | 3700 |  |  |  | 
7 | CN1CCC[C@H]1c1cccnc1 [NICOTINE] |  | 100 |  |  | 5000 |  |  | 100 | 
8 | CN1CCC[C@H]1COc1cccnc1 (stereo in doubt; 2a) | 0.15 | 100 |  |  |  |  |  |  | 750
9 | Clc1ccc(C2CC3CCC2N3)cn1 (stereo not drawn) [EPIBATIDINE] |  | 156 | 0.007 |  | 17 |  |  | 156 | 
